The record followed here is ChEMBL document CHEMBL5104228, “Mechanistic insight into the repair of C8-linked pyrrolobenzodiazepine monomer-mediated DNA damage” (2022).

A short description of assay [1]: Binding affinity to AT-rich 5'-fluoro and 3'-TAMRA tagged 5'-TAT-ATA-TAG-ATA-TTT-TTT-TAT-CTA-TAT-ATA-3' hairpin DNA (unknown origin) assessed as thermal stabilization by measuring change in melting temperature at 1 uM incubated for 3 hrs by FRET analysis. In outline: (§1)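 Fluorophore/quencher-tagged hairpin DNA, AT-rich (Sequence 1) or GC-rich (Sequence 2), incubated with compound for 3 h or 24 h, then thermally melted. Melt curves were compared against a DNA-only control for the same sequence. Each reaction was run in triplicate.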

A short description of assay [2]: Binding affinity to AT-rich 5'-fluoro and 3'-TAMRA tagged 5'-TAT-ATA-TAG-ATA-TTT-TTT-TAT-CTA-TAT-ATA-3' hairpin DNA(unknown origin) assessed as thermal stabilization by measuring change in melting temperature at 1 uM incubated for 24 hrs by FRET analysis. The method, boiled down:
as §1

Assay [3] can be described thus: Binding affinity to GC-rich 5'-fluoro and 3'-TAMRA tagged 5'-TAT-AGG-GAC-AGC-CCT-ATA-3' hairpin DNA (unknown origin) assessed as thermal stabilization by measuring change in melting temperature at 1 uM incubated for 3 hrs by FRET analysis. The method, boiled down: as §1
Assay [4] is described as follows: Binding affinity to GC-rich 5'-fluoro and 3'-TAMRA tagged 5'-TAT-AGG-GAC-AGC-CCT-ATA-3' hairpin DNA (unknown origin) assessed as thermal stabilization by measuring change in melting temperature at 1 uM incubated for 24 hrs by FRET analysis. The method, boiled down: as §1
Assay [5] concerns Caulobacter vibrioides. Nature of the assay: Induction of DNA damage in Caulobacter vibrioides assessed as increase in cell death upto 1 ug/ml and measured after 2 days by agar dilution method. In kind it is functional, organism-based. The note with it: dose <= 1.0 µg/ml, time 2.0 day, DDE = dose-dependent effect.
The test system of assay [6] is Caulobacter vibrioides. In words: Induction of DNA damage in Caulobacter vibrioides assessed as accumulation of SOS-induced YFP at 0.5 ug/ml incubated upto 2 hrs by fluorescence microscopy. The note with it: dose 0.5 µg/ml. In kind it is functional, organism-based.
The subject of assay [7] is Caulobacter vibrioides. Nature of the assay: Effect on DNA damage repair in Caulobacter vibrioides lacking recA expression assessed as decrease in cell survival rate upto 1 ug/ml and measured after 2 days by agar dilution method. In kind it is functional, organism-based. The note with it: dose <= 1.0 µg/ml, time 2.0 day.
Assay [8] has as its system Caulobacter vibrioides. In words: Effect on DNA damage repair in Caulobacter vibrioides assessed as fold change as increase in rifampicin resistance colonies at 2 ug/ml incubated for 0.5 hrs followed by culture in new media and treated with rifampicin and measured after 48 hrs by colony formation assay. In kind it is functional. The note with it: dose 2 µg/ml. In outline:
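Caulobacter cells exposed to drug; rifampicin-resistant colony counts expressed as fold change relative to untreated control (no DNA damage). Three independent experiments; mean and SD reported.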

The subject of assay [9] is Caulobacter vibrioides. In words: Effect on DNA damage repair in Caulobacter vibrioides expressing Gam-GFP reporter system assessed as increase in double stranded break by measuring Gam localization in cells at 0.5 ug/ml and measured after 2 hrs by fluorescence analysis. As to conditions: dose 0.5 µg/ml. The class given is functional. In outline:
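Wild-type Caulobacter carrying a Gam-GFP reporter; after drug treatment, cells imaged by fluorescence microscopy and percentage of cells with Gam-GFP foci scored ([…] cells). Three independent experiments; mean and SD reported.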

The subject of assay [10] is Caulobacter vibrioides. Nature of the assay: Effect on DNA damage repair in Caulobacter vibrioides lacking alkB expression assessed as decrease in cell survival rate upto 1 ug/ml and measured after 2 days by agar dilution method. The class given is functional, organism-based. The note with it: dose <= 1.0 µg/ml, time 2.0 day. The method, boiled down:
(§2)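 Survival of Caulobacter wild type, ΔmutL and ΔalkB strains was tested across increasing drug doses. Cultures were serially diluted and spotted, and growth was scored along the dilution series. At least three independent experiments were run per strain, with mean and SEM of all repeats plotted.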

Assay [11] concerns Caulobacter vibrioides. In words: Effect on DNA damage repair in Caulobacter vibrioides lacking mutL expression assessed as decrease in cell survival rate upto 1 ug/ml and measured after 2 days by agar dilution method. In kind it is functional, organism-based. The note with it: dose <= 1.0 µg/ml, time 2.0 day. In outline: as §2
Assay [12] has as its system Caulobacter vibrioides. In words: Effect on DNA damage repair in Caulobacter vibrioides lacking uvrA expression and expressing Gam-GFP reporter system assessed as fold increase in double stranded break by measuring Gam localization in cells at 0.5 ug/ml and measured after 2 hrs by fluorescence analysis. In kind it is functional. The note with it: dose 0.5 µg/ml.
Assay [13] has as its system Caulobacter vibrioides. In words: Effect on DNA damage repair in Caulobacter vibrioides lacking recN expression and expressing Gam-GFP reporter system assessed as fold increase in double stranded break by measuring Gam localization in cells at 0.5 ug/ml and measured after 2 hrs by fluorescence analysis. As to conditions: dose 0.5 µg/ml.
In assay [14] the test system is Caulobacter vibrioides. In words: Effect on DNA damage repair in Caulobacter vibrioides lacking uvrA expression assessed as decrease in cell survival rate upto 1 ug/ml and measured after 2 days by agar dilution method. The class given is functional, organism-based. As to conditions: dose <= 1.0 µg/ml, time 2.0 day.
Assay [15] deals with Caulobacter vibrioides. Nature of the assay: Induction of DNA damage in Caulobacter vibrioides assessed as accumulation of SOS-induced YFP at 1 ug/ml incubated upto 2 hrs by fluorescence microscopy. In kind it is functional, organism-based. As to conditions: dose 1.0 µg/ml.
The test system of assay [16] is Caulobacter vibrioides. In words: Effect on DNA damage repair in Caulobacter vibrioides lacking recA, lexA and sidA expression assessed as decrease in cell survival rate upto 1 ug/ml and measured after 2 days by agar dilution method. In kind it is functional, organism-based. As to conditions: dose <= 1.0 µg/ml, time 2.0 day.
Assay [17] relates to Caulobacter vibrioides. Nature of the assay: Effect on DNA damage repair in Caulobacter vibrioides lacking DnaE2 expression assessed as decrease in cell survival rate upto 1 ug/ml and measured after 2 days by agar dilution method. In kind it is functional, organism-based. The note with it: dose <= 1.0 µg/ml, time 2.0 day.
Assay [18] deals with Caulobacter vibrioides. In words: Effect on DNA damage repair in Caulobacter vibrioides lacking recF expression assessed as decrease in cell survival rate upto 1 ug/ml and measured after 2 days by agar dilution method. In kind it is functional, organism-based. The note with it: dose <= 1.0 µg/ml, time 2.0 day.
Assay [19] relates to Caulobacter vibrioides. In words: Effect on DNA damage repair in Caulobacter vibrioides lacking recO expression assessed as decrease in cell survival rate upto 1 ug/ml and measured after 2 days by agar dilution method. The class given is functional, organism-based. As to conditions: dose <= 1.0 µg/ml, time 2.0 day.
Assay [20] relates to Caulobacter vibrioides. Nature of the assay: Effect on DNA damage repair in Caulobacter vibrioides lacking recR expression assessed as decrease in cell survival rate upto 1 ug/ml and measured after 2 days by agar dilution method. The class given is functional, organism-based. As to conditions: dose <= 1.0 µg/ml, time 2.0 day.
For assay [21], the system named is Caulobacter vibrioides. In words: Effect on DNA damage repair in Caulobacter vibrioides lacking addAB expression assessed as decrease in cell survival rate upto 1 ug/ml and measured after 2 days by agar dilution method. The class given is functional, organism-based. The note with it: dose <= 1.0 µg/ml, time 2.0 day.
In assay [22] the test system is Caulobacter vibrioides. In words: Effect on DNA damage repair in Caulobacter vibrioides lacking recN expression assessed as decrease in cell survival rate upto 1 ug/ml and measured after 2 days by agar dilution method. The note with it: dose <= 1.0 µg/ml, time 2.0 day. In kind it is functional, organism-based.
Assay [23] has as its system Caulobacter vibrioides. Nature of the assay: Effect on DNA damage repair in Caulobacter vibrioides expressing Gam-GFP reporter system assessed as increase in double stranded break by measuring Gam localization in cells at 2 ug/ml and measured after 2 hrs by fluorescence analysis. The class given is functional. As to conditions: dose 2 µg/ml. The method, boiled down: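 Wild-type Caulobacter carrying a Gam-GFP reporter was drug-treated and imaged by fluorescence microscopy. The readout was the percentage of cells with Gam-GFP foci, counting […] cells. Mean and SD are from three independent experiments.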

Assay [24] relates to Caulobacter vibrioides. In words: Effect on DNA damage repair in Caulobacter vibrioides lacking uvrA expression and expressing Gam-GFP reporter system assessed as fold increase in double stranded break by measuring Gam localization in cells at 1 ug/ml and measured after 2 hrs by fluorescence analysis. In kind it is functional. The note with it: dose 1 µg/ml.
Assay [25] has as its system Caulobacter vibrioides. Nature of the assay: Effect on DNA damage repair in Caulobacter vibrioides lacking recN expression and expressing Gam-GFP reporter system assessed as fold increase in double stranded break by measuring Gam localization in cells at 2 ug/ml and measured after 2 hrs by fluorescence analysis. The note with it: dose 2 µg/ml.
Assay [26] deals with Caulobacter vibrioides. In words: Effect on DNA damage repair in Caulobacter vibrioides expressing Gam-GFP reporter system assessed as increase in double stranded break by measuring Gam localization in cells at 25 to 50 ug/ml and measured after 2 hrs by fluorescence analysis. The class given is functional, organism-based. The note with it: dose 25-50 µg/ml.

The source made the active and inactive calls. The rule behind the calls is not given here.

Take `COC(=O)c1cc(NC(=O)c2cc(NC(=O)CCCOc3cc4c(cc3OC)C(=O)N3CCC[C@H]3C=N4)cn2C)cn1C`: the ΔTm was 18.9 °C in assay [1], 21.1 °C in assay [2], 18.6 °C in assay [3] and 19.2 °C in assay [4].
As to `CO[C@@]12[C@H](COC(N)=O)C3=C(C(=O)C(C)=C(N)C3=O)N1C[C@@H]1N[C@@H]12` [MITOMYCIN], the ΔTm worked out at 12.6 °C in [1], 12.8 °C in [2], 11.5 °C in assay [3] and 11.8 °C in assay [4]. Also, the results for the Activity entry in assay [5], in assay [9] and in [12] were “Dde”, 5% and 10%, respectively. In addition, the result in [6], in [7], in [10] and in assay [11] was Active. Also, the “fold change (FC)” value is given as 2.5 in assay [8] and 2 in assay [13].
`COS(C)(=O)=O`: the result in assay [14] was Active.
Regarding `COC(=O)c1cc(-c2ccc(NC(=O)c3cc(NC(=O)CCCOc4cc5c(cc4OC)C(=O)N4CCC[C@H]4C=N5)cn3C)cc2)cn1C`, the ΔTm in [1] turned out to be 15.7 °C; in assay [2], 18.5 °C; in assay [3] it was 16.3 °C; in [4] it was 17.4 °C. The Activity result is “Dde” in assay [5], 5% in assay [23] and 40% in [24]. For the same compound, the outcome in assay [15], in [7], in [16], in assay [17], in [18] and in assay [19] was Active. Moreover, the result in assay [20], in [21], in assay [22], in assay [10], in [11] and in assay [14] was Active. Also, the “fold change (FC)” value in assay [25] is 2.
For the compound `COC(=O)c1cc2cc(NC(=O)c3cc(NC(=O)CCCOc4cc5c(cc4OC)C(=O)N4CCC[C@H]4C=N5)cn3C)ccc2s1`, the ΔTm in [1] was 14 °C; in [2] it was 15.6 °C; in assay [3] it was 15.6 °C; in assay [4], 15.9 °C. The Activity entry is “Dde” in assay [5], 5% in [9] and 56% in assay [12]. The outcome in assay [6], in [7], in assay [16], in assay [17], in assay [18] and in assay [19] was Active. For the same compound, the result in assay [20], in assay [21], in assay [22], in assay [10], in [11] and in [14] was Active. The “fold change (FC)” value in assay [13] turned out to be 2.
Regarding `CCn1cc(C(=O)O)c(=O)c2cc(F)c(N3CCNCC3)cc21`, the outcome in assay [26] and in [14] was Active.
